Assay results reported in ChEMBL document CHEMBL2346606, “Inhibitors of the TAM subfamily of tyrosine kinases: synthesis and biological evaluation” (Eur J Med Chem, 2013).
pKd: −log10 of the molar value.

Assays:
[1] = Growth inhibition of African green monkey Vero cells at 10 uM after 72 hrs by […] assay relative to control; assay type: cell-based; conditions: chlorocebus sabaeus, read-out: GI
Summary of the method: (§1)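 KB and Vero cells were grown in D-MEM with 10% FCS and antibiotics under 5% CO2, plated, then dosed 24 h later at 10^-5 M from DMSO (controls 1% DMSO). After 72 h, MTS was added for 3 h at 37 °C and A490 read. Inhibition = (1 − OD treated/OD control) × 100, in triplicate.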

MCF7 = assay: Growth inhibition of human MCF7 cells at 10 uM after 72 hrs by […] assay relative to control; assay type: functional; conditions: MCF7, 72 h, read-out: GI
Summary of the method: (§2)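 HT29, MCF7 and PC-3 cells were grown in RPMI, plated, and treated 24 h later with compound in DMSO at 10^-5 M (DMSO controls, 1% final). After 72 h exposure, MTS reagent was added for 3 h at 37 °C and absorbance read at 490 nm. Proliferation inhibition = [1 − OD treated/OD control] × 100, triplicate experiments.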

PC-3 = assay: Growth inhibition of human PC3 cells at 10 uM after 72 hrs by […] assay relative to control; assay type: functional; conditions: PC-3, 72 h, read-out: GI; summary of the method: as §2
HT-29 = assay: Growth inhibition of human HT-29 cells at 10 uM after 72 hrs by […] assay relative to control; assay type: functional; conditions: HT-29, 72 h, read-out: GI; summary of the method: as §2
KB = assay: Growth inhibition of human KB cells at 10 uM after 72 hrs by […] relative to control; assay type: functional; conditions: read-out: GI; summary of the method: as §1
[2] = biological target: T1, Tyrosine-protein kinase receptor TYRO3 (Homo sapiens, UniProt Q06418); assay: Binding affinity to TYRO3 (unknown origin) after 1 hr
T1 sequence (Q06418 whole entry): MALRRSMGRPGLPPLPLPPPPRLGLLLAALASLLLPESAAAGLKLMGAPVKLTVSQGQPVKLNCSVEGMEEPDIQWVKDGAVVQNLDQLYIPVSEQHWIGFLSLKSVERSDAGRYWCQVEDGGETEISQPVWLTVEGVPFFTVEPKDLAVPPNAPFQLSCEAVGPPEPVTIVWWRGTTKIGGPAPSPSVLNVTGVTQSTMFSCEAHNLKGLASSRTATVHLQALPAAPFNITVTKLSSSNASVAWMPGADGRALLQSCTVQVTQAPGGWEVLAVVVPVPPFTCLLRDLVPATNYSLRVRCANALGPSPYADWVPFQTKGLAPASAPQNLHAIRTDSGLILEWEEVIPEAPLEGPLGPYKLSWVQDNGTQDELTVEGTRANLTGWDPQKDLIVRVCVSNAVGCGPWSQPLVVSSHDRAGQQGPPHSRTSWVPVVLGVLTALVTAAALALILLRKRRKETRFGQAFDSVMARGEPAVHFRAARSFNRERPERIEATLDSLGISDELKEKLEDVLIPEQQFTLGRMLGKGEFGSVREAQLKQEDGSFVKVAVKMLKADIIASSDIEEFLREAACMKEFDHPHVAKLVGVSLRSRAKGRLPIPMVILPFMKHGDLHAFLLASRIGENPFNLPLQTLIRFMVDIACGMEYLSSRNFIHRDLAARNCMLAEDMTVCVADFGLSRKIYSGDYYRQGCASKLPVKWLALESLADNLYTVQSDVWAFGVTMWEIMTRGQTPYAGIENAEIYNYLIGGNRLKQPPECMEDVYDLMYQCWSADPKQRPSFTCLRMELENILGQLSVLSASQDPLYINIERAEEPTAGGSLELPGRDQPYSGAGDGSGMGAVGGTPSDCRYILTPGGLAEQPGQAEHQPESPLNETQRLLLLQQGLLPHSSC

[3] = biological target: Hepatocyte growth factor receptor (Homo sapiens, UniProt P08581); assay: Binding affinity to MET (unknown origin) after 1 hr
Chain of Hepatocyte growth factor receptor (P08581 whole entry): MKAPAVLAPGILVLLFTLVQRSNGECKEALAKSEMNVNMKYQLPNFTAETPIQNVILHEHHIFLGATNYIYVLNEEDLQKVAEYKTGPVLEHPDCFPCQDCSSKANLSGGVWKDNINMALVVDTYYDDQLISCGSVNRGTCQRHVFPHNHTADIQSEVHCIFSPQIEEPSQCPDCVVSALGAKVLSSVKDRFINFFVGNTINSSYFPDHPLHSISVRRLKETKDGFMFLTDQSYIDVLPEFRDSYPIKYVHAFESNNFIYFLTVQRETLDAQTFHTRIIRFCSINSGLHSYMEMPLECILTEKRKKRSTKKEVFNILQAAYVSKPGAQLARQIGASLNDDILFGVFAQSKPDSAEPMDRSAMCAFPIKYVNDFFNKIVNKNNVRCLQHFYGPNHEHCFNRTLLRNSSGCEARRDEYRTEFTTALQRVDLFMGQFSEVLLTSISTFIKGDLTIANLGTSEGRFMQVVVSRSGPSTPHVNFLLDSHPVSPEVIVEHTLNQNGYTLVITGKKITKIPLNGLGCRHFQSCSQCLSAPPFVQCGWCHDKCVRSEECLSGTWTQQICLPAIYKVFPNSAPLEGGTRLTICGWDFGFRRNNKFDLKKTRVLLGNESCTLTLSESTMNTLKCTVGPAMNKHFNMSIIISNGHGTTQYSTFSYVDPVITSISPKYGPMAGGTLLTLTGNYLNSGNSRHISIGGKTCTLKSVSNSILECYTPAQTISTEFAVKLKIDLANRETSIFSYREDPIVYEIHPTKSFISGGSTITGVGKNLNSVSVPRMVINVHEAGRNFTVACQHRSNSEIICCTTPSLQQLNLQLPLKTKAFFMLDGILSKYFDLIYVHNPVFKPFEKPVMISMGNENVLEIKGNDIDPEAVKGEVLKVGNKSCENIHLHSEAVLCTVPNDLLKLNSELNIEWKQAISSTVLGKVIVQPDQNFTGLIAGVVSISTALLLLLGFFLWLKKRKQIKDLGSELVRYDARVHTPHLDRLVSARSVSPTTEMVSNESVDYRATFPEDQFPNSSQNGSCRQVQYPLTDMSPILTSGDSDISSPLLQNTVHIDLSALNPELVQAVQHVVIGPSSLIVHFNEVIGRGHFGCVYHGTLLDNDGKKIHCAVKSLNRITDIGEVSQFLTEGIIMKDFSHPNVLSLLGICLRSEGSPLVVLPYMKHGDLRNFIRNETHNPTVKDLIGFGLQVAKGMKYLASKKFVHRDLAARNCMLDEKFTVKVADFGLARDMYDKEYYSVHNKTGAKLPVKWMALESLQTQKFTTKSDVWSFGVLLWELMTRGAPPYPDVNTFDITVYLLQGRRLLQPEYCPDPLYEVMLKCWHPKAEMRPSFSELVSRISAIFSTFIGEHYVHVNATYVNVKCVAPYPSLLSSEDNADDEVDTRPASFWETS

[4] = biological target: T2, Tyrosine-protein kinase ABL1 (Homo sapiens, UniProt P00519); assay: Binding affinity to phosphorylated ABL1 (unknown origin) after 1 hr
T2 sequence (P00519 whole entry): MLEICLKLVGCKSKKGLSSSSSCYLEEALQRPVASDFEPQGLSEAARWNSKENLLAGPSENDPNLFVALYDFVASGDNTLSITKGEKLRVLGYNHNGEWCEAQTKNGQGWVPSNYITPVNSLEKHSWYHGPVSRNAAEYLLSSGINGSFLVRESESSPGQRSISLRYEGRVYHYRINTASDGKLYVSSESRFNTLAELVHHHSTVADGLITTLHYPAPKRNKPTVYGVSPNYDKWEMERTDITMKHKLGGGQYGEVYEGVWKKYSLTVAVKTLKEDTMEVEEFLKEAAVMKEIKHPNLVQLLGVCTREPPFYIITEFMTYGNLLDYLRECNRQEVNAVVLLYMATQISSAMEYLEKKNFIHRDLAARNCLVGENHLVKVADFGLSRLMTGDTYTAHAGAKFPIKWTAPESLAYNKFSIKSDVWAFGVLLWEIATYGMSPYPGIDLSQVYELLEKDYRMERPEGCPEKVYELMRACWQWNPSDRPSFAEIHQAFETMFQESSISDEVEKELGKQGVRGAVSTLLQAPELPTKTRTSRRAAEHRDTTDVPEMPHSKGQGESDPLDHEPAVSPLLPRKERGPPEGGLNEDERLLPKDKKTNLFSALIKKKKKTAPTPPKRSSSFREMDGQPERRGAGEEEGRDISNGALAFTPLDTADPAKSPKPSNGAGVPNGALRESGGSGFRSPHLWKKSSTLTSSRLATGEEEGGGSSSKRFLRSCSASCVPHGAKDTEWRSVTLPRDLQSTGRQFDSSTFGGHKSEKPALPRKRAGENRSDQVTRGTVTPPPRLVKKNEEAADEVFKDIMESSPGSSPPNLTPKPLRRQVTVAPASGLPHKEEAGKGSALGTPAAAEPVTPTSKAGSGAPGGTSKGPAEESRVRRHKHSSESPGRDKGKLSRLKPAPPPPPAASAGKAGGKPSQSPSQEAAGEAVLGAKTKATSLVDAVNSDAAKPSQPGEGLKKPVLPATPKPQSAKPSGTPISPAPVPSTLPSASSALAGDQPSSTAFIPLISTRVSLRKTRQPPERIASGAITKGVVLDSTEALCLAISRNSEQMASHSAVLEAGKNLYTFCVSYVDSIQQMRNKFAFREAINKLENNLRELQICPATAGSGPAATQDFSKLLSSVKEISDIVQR

[5] = biological target: T2, Tyrosine-protein kinase ABL1; assay: Binding affinity to non phosphorylated ABL1 (unknown origin) after 1 hr
[6] = biological target: T3, Tyrosine-protein kinase receptor TYRO3 (Homo sapiens) (UniProt Q06418); assay: Inhibition of TYRO3 (unknown origin) at 200 nM relative to control
T3 sequence (whole entry): T1 sequence (Q06418 whole entry)

[7] = biological target: T4, Tyrosine-protein kinase Mer (Homo sapiens) (UniProt Q12866); assay: Inhibition of MER (unknown origin) at 200 nM relative to control
T4 sequence (whole entry): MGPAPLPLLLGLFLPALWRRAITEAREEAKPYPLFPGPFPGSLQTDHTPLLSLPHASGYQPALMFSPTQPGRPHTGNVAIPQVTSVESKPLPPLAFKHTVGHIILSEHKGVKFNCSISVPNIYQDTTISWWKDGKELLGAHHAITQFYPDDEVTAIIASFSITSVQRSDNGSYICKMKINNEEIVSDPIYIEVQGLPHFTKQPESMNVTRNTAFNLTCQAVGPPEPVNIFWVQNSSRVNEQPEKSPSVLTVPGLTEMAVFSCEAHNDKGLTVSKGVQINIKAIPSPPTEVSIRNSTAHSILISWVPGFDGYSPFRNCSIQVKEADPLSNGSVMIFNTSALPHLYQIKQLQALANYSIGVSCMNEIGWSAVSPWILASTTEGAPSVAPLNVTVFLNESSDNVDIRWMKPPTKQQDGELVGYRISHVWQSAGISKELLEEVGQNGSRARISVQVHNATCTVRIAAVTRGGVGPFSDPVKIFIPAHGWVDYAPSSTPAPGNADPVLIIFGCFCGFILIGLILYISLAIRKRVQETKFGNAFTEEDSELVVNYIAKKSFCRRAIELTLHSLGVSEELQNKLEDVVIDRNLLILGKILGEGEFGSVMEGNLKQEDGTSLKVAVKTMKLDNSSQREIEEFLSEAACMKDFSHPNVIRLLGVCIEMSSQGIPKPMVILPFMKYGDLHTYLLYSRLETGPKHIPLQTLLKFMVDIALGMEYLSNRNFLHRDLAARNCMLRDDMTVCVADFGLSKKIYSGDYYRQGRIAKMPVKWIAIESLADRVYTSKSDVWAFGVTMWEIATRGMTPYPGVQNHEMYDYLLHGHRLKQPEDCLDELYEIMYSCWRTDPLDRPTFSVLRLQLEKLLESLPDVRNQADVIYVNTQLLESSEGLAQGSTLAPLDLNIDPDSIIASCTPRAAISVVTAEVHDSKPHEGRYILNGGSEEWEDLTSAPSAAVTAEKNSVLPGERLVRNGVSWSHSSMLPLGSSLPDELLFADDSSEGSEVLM

[8] = biological target: T5, Tyrosine-protein kinase receptor UFO (Homo sapiens, UniProt P30530); assay: Binding affinity to AXL (unknown origin) after 1 hr
T5 sequence (P30530 whole entry): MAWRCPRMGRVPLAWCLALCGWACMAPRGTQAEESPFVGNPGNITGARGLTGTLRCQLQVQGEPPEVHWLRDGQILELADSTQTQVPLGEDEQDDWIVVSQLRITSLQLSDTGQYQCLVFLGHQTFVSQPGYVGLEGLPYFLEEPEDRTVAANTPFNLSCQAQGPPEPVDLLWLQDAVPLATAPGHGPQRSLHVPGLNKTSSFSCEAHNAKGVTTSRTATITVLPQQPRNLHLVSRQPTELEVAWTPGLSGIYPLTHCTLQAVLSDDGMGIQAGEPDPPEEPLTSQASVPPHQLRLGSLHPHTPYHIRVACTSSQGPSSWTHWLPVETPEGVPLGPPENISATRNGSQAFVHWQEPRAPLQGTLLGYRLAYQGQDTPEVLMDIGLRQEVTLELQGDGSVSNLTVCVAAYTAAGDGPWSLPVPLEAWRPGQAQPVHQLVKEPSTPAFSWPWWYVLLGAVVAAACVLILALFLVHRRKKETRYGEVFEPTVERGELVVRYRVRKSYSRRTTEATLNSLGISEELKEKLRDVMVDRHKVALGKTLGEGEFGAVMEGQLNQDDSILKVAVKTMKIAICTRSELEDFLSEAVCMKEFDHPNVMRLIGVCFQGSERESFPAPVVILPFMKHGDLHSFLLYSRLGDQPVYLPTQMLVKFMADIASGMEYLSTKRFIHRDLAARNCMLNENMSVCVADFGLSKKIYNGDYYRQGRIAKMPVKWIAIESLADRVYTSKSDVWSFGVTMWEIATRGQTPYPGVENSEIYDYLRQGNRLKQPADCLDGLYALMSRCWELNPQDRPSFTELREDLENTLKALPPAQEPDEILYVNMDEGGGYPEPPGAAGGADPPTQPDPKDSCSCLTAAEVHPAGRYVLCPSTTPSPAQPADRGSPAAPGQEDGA

[9] = biological target: T6, Tyrosine-protein kinase Mer (Homo sapiens, UniProt Q12866); assay: Binding affinity to MER (unknown origin) after 1 hr
T6 sequence (Q12866 whole entry): T4 sequence (whole entry)

Row | Compound | pKd [2] | pKd [3] | pKd [4] | pKd [5] | inhibition [6] [%] | inhibition [7] [%] | pKd [8] | pKd [9] | inhibition at 72 h, 10 µM [1] [%] | inhibition of growth at 10 µM (MCF7) [%] | inhibition of growth at 10 µM (PC-3) [%] | inhibition of growth at 10 µM (HT-29) [%] | inhibition of growth at 10 µM (KB) [%]
1 | CCN(CC)CCNC(=O)c1c(C)[nH]c(/C=C2\C(=O)Nc3ccc(F)cc32)c1C [SUNITINIB] |  |  |  |  |  |  |  |  | < 10 | < 10 | < 10 | < 10 | < 10
2 | O=C(Nc1cccc(-c2nc3c(Nc4ccccc4)ncnc3[nH]2)c1)c1ccccc1F |  |  |  |  |  |  |  |  | < 10 | < 10 | < 10 | < 10 | < 10
3 | O=C(Nc1ccc(Nc2ncnc3[nH]cnc23)cc1)c1cccn(-c2cccc(C(F)(F)F)c2)c1=O |  |  |  |  |  |  |  |  | < 10 | < 10 | < 10 | < 10 | < 10
4 | O=C(Nc1cccc(-c2ncnc3[nH]cnc23)c1)c1ccccc1F |  |  |  |  |  |  |  |  | < 10 | < 10 | < 10 | < 10 | < 10

Now from value to compound, other results behind:

Row | pKd [2] | pKd [3] | pKd [4] | pKd [5] | inhibition [6] [%] | inhibition [7] [%] | pKd [8] | pKd [9] | Compound | inhibition at 72 h, 10 µM [1] [%] | inhibition of growth at 10 µM (MCF7) [%] | inhibition of growth at 10 µM (PC-3) [%] | inhibition of growth at 10 µM (HT-29) [%] | inhibition of growth at 10 µM (KB) [%]
5 | 5.54 | 6.82 |  |  |  |  |  |  | O=C(Nc1ccc(Oc2ncnc3nc[nH]c23)c(F)c1)c1cccn(-c2ccc(C(F)(F)F)cc2)c1=O | < 10 | < 10 | < 10 | < 10 | < 10
6 | 6.05 | 6.36 | 5.48 | 6.49 |  |  |  |  | O=C(Nc1ccc(Oc2ncnc3[nH]cnc23)c(F)c1)c1cccn(-c2cccc(F)c2)c1=O | < 10 | < 10 | < 10 | < 10 | < 10
7 |  |  |  |  | > 50 | > 90 |  |  | CC(C)[S+]([O-])c1ccccc1Nc1nc(Nc2ccc(CN3CCN(C)CC3)cc2)ncc1Cl (centres undefined) |  |  |  |  | 
8 | 6.70 | 7.19 | 4.40 | 5.18 |  |  | 7.41 | 7.38 | O=C(Nc1ccc(Oc2ncnc3nc[nH]c23)c(F)c1)c1cccn(-c2ccc(F)cc2)c1=O | < 10 | < 10 | < 10 | < 10 | < 10
